ChEMBL document CHEMBL4261634, “Design and optimization of 2,3-dihydrobenzo[b][1,4]dioxine propanoic acids as novel GPR40 agonists with improved pharmacokinetic and safety profiles” (Bioorg Med Chem, 2018)
Active and inactive are the calls of the source. No cut-off for these calls is given here.

Legend:
[1] = AUC (0 to t) in Sprague-Dawley rat at 10 mg/kg, po by LC-ESI-MS analysis; type: ADME, organism-based; conditions: in vivo
Outline: (§1)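 SD rats dosed orally (3 or 10 mg/kg) or by intravenous injection (1 mg/kg). Plasma PK parameters derived per route: Cmax, AUC0-t, Tmax, t1/2 and F after oral dosing; CL, AUC0-t, MRT, t1/2 and Vdss after iv dosing. Mean ± SD from three independent experiments (n = 3).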

[2] = Tmax in Sprague-Dawley rat at 10 mg/kg, po by LC-ESI-MS analysis; type: ADME, organism-based; conditions: in vivo; outline: as §1
[3] = Tmax in Sprague-Dawley rat at 3 mg/kg, po by LC-ESI-MS analysis; type: ADME, organism-based; conditions: in vivo; outline: as §1
Rattus norvegicus [4] = assay: Subacute toxicity in Sprague-Dawley rat assessed as effect on food intake at 50 to 100 mg/kg, po administered once daily for 2 weeks; type: organism-based; conditions: in vivo, 336 h
Outline: (§2)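 SD rats dosed orally once daily for two weeks at 50 mg/kg and 100 mg/kg. Subacute toxicity was assessed over the dosing period from survival rate, behaviour, food intake and organ coefficients.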

[5] = Cmax in Sprague-Dawley rat at 10 mg/kg, po by LC-ESI-MS analysis; type: ADME, organism-based; parameters: dose 10 mg/kg, route oral; conditions: in vivo; outline: as §1
[6] = target: Voltage-gated inwardly rectifying potassium channel KCNH2 (Homo sapiens, UniProt Q12809); assay: Inhibition of human ERG by patch-clamp assay
Voltage-gated inwardly rectifying potassium channel KCNH2, sequence (Q12809 whole entry): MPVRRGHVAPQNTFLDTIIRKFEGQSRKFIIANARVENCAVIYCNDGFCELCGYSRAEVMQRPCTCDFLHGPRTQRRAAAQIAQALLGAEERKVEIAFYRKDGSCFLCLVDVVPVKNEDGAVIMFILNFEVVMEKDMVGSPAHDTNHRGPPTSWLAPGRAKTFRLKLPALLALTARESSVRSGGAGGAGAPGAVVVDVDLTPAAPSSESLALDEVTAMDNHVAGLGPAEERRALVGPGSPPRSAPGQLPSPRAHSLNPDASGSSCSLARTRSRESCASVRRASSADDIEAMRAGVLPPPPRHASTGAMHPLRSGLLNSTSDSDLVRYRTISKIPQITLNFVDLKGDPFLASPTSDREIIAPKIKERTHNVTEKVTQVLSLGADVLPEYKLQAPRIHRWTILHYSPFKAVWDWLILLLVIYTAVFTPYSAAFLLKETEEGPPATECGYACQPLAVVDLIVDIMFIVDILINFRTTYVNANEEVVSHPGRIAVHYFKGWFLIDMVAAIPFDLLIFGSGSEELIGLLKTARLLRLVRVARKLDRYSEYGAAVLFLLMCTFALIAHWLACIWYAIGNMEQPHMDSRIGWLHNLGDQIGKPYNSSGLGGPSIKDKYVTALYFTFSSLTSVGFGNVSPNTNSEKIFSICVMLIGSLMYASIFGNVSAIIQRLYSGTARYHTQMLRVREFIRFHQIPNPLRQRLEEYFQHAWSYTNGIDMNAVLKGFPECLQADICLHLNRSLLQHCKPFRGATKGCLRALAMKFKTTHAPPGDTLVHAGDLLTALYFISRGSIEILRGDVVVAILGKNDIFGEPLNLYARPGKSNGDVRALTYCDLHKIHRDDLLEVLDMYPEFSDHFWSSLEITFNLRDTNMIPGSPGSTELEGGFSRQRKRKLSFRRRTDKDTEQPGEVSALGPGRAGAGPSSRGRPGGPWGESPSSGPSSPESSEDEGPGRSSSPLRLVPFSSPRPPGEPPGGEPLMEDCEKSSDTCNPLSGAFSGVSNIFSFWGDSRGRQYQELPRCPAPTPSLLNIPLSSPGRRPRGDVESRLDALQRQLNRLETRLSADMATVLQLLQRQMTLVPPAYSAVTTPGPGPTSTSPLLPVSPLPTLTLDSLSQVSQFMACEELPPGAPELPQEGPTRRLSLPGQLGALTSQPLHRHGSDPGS
Outline: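 hERG K+ channel inhibition measured by patch clamp to give IC50.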

[7] = target: T1, Glucose-dependent insulinotropic receptor (Homo sapiens, UniProt Q8TDV5); assay: Agonist activity at GPR119 (unknown origin); type: functional
T1 sequence (Q8TDV5 whole entry): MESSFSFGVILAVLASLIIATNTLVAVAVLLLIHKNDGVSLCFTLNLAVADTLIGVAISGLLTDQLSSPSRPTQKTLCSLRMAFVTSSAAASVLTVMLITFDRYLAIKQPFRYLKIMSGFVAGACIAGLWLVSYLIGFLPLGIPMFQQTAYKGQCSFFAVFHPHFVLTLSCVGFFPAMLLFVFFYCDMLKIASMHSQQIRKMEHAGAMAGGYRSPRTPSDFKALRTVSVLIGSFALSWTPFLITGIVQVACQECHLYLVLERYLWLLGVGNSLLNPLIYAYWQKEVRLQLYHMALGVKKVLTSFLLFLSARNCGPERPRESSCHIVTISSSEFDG

[8] = target: T2, Free fatty acid receptor 1 (Homo sapiens, UniProt O14842); assay: Agonist activity at human GPR40 expressed in human HEK293 cells assessed as increase in intracellular calcium flux after 10 mins by fluorescence assay; type: functional, cell-based
T2 sequence (O14842 whole entry): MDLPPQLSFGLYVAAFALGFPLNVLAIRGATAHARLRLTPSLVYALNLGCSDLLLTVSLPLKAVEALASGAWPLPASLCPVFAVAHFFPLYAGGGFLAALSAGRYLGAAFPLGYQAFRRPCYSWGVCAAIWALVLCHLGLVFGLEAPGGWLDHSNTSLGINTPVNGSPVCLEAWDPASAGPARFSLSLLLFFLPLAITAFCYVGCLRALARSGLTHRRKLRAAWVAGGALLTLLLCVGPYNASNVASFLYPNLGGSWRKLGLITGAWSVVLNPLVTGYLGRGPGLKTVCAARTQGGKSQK
Outline: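 Human GPR40 activity read by calcium mobilization to give EC50. Mean ± SD, n = 3.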

[9] = Elimination half life in Sprague-Dawley rat at 3 mg/kg, po by LC-ESI-MS analysis; type: ADME, organism-based; conditions: in vivo, read-out: beta t1/2 (converted); outline: as §1
Rattus norvegicus [10] = assay: Antidiabetic activity in Sprague-Dawley rat assessed as reduction in blood glucose AUC (0 to 120 mins) at 10 to 20 mg/kg, po administered 60 mins prior to glucose challenge by OGTT; type: functional, organism-based
Outline: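 OGTT in SD rats: compound given orally 60 min before a 3.0 g/kg glucose challenge. Blood glucose followed over time, and AUC0-60min or AUC0-120min calculated versus vehicle group. Mean ± SD, n = 8.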

[11] = target: T2, Free fatty acid receptor 1; assay: Agonist activity at human GPR40 expressed in human HEK293 cells assessed as increase in intracellular calcium flux after 10 mins by fluorescence assay relative to linoleic acid; type: functional, cell-based
Outline: (§3)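 Human GPR40 activity read by calcium mobilization to give EC50. Emax expressed relative to linoleic acid as 100%. Mean ± SD, n = 3.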

[12] = Volume of distribution at steady state in Sprague-Dawley rat at 1 mg/kg, iv by LC-ESI-MS analysis; type: ADME, organism-based; conditions: in vivo, read-out: Vdss; outline: as §1
[13] = target: T3, Free fatty acid receptor 4 (Homo sapiens) (UniProt Q5NUL3); assay: Agonist activity at GPR120 (unknown origin) up to 100 uM; type: functional
T3 sequence (whole entry): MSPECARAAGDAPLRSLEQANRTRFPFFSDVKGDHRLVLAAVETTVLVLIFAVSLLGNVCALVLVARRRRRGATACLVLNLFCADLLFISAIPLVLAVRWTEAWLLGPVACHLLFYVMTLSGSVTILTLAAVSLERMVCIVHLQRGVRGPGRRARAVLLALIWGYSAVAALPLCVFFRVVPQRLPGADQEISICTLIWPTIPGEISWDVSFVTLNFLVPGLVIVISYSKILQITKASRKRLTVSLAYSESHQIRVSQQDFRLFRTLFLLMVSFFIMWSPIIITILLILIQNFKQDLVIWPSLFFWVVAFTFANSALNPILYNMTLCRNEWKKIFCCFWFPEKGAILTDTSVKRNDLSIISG

Cytochrome P450 2C19 = Cytochrome P450 2C19 (Homo sapiens, UniProt P33261); assay: Inhibition of CYP2C19 (unknown origin); type: ADME
Cytochrome P450 2C19, sequence (P33261 whole entry): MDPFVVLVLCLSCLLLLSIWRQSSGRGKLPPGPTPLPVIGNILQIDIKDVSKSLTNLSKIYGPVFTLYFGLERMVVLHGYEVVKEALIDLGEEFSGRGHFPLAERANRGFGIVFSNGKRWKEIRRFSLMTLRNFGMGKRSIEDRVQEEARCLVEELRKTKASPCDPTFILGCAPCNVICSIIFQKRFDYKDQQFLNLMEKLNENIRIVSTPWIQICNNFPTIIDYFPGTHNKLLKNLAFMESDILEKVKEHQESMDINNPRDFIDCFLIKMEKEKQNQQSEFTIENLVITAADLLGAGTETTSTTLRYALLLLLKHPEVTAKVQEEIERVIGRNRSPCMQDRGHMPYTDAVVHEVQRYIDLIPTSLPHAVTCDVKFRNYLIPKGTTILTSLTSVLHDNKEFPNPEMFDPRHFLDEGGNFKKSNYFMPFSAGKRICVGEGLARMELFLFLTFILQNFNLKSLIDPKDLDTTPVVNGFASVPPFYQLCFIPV

[14] = target: T2, Free fatty acid receptor 1; assay: Agonist activity at GPR40 (unknown origin); type: functional; outline: as §3
Rattus norvegicus [15] = assay: Subacute toxicity in Sprague-Dawley rat assessed as effect on organ coefficients at 50 to 100 mg/kg, po administered once daily for 2 weeks; type: organism-based; conditions: in vivo, 336 h; outline: as §2
[16] = Elimination half life in Sprague-Dawley rat at 10 mg/kg, po by LC-ESI-MS analysis; type: ADME, organism-based; conditions: in vivo, read-out: beta t1/2 (converted); outline: as §1
[17] = AUC (0 to t) in Sprague-Dawley rat at 3 mg/kg, po by LC-ESI-MS analysis; type: ADME, organism-based; conditions: in vivo; outline: as §1
Cytochrome P450 3A4 = Cytochrome P450 3A4 (Homo sapiens, UniProt P08684); assay: Inhibition of CYP3A4 (unknown origin); type: ADME
Cytochrome P450 3A4, sequence (P08684 whole entry): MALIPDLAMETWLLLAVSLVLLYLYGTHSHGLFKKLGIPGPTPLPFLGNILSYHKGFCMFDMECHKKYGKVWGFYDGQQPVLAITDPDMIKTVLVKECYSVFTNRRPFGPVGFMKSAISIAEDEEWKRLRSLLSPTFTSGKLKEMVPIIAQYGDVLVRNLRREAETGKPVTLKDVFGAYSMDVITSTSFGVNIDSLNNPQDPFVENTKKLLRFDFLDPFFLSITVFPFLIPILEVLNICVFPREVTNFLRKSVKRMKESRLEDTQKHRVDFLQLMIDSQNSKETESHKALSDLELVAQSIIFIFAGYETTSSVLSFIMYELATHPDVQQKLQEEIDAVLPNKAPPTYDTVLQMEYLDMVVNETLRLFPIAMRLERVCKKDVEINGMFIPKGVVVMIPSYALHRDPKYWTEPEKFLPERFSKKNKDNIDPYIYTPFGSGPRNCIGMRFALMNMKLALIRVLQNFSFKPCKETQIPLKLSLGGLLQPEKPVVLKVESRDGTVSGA

Cytochrome P450 2B6 = target: T4, Cytochrome P450 2B6 (Homo sapiens, UniProt P20813); assay: Inhibition of CYP2B6 (unknown origin); type: ADME
T4 sequence (P20813 whole entry): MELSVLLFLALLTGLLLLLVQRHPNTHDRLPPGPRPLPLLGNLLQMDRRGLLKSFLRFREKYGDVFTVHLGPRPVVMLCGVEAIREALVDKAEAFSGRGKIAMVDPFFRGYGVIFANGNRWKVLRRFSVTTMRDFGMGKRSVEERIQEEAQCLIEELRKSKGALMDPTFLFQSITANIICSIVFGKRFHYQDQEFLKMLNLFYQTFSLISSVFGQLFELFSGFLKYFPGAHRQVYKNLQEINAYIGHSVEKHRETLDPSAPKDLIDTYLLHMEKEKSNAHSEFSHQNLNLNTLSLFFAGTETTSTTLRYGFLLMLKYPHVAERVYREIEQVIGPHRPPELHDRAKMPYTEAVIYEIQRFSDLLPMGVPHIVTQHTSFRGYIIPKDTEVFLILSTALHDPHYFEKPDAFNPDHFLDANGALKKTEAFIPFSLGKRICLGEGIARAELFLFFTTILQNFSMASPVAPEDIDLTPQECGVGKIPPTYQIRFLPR

Compound: CC#C[C@@H](CC(=O)O)c1ccc(OC[C@H]2COc3ccc(Cl)cc3O2)cc1
- AUC(0-t) [1]: 656 µg·h/mL
- Tmax [2]: 4 h
- Tmax [3]: 3 h
- Activity (Rattus norvegicus [4]): Non-Toxic
- Cmax [5]: 47800 ng/mL
- IC50 [6]: > 40 µM
- EC50 [7]: > 100 µM
- EC50 [8]: 0.05 µM
- half-life [9]: 16.1 h
- Activity (Rattus norvegicus [10]): Active
- Emax [11]: 86%
- Vd [12]: 0.182 L/kg
- Activity [13]: inactive
- IC50 (Cytochrome P450 2C19): > 100 µM
- EC50 [14]: 0.046 µM
- Activity (Rattus norvegicus [15]): Non-Toxic
- half-life [16]: 25.7 h
- AUC(0-t) [17]: 140 µg·h/mL
- IC50 (Cytochrome P450 3A4): > 100 µM
- IC50 (Cytochrome P450 2B6): 84.7 µM
